Results from ChEMBL document CHEMBL4196129, “Structural Optimization and Characterization of Potent Analgesic Macrocyclic Analogues of Neurotensin (8-13)” (J Med Chem, 2018).
pEC50, pKi: −log10 of the molar value. Active and inactive are the calls of the source. The rule behind the calls is not given here. Starred links: 1 amine or outer side, 2 acyl side, 3 side chain; linkers in the order of their positions; H or OH if unused. Positions of bridges follow the written chain, without caps; N, C: chain ends. Non-standard residues stand in square brackets, D forms with d. Residues, ends and D or L forms follow the SMILES beside them. *: point of attachment. X6 = C=CCc1cc(C[C@H](N[*:1])C(=O)[*:2])ccc1O; NMeR = CN[C@@H](CCCNC(=N)N)C(=O)O; X7 = C=CCCCCCCC(=O)*

Legend:
[1] = biological target: T1, Neurotensin receptor type 1 (Homo sapiens, UniProt P30989); experiment: Displacement of [125I]Tyr3-neurotensin from human NTS1 receptor (end Leu 194 residues) expressed in CHO cells; assay type: cell-based
Procedure, shortened: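 Membranes from CHO-K1 cells stably expressing hNTS1 (15 µg) incubated with 45 pM 125I-[Tyr3]-NT in 50 mM Tris-HCl pH 7.5, 0.2% BSA. Analogue at 10^-11 to 10^-4 M for 60 min at 25°C, then filtration and gamma counting. Nonspecific binding defined with 10^-5 M NT(8-13).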

Rattus norvegicus [2] = experiment: Hypotensive activity in Sprague-Dawley rat assessed as reduction in arterial blood pressure in first phase at 0.01 mg/kg, iv measured every second up to 900 secs
Rattus norvegicus [3] = experiment: Hypotensive activity in Sprague-Dawley rat assessed as reduction in arterial blood pressure in third phase at 0.01 mg/kg, iv measured every second up to 900 secs; assay type: functional, organism-based
Procedure, shortened: (§1)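 Sprague-Dawley rats anesthetized with ketamine/xylazine (87:13 mg/kg, i.m.) on a heated pad. Compound given i.v. via jugular vein catheter at 0.01 mg/kg (1 mL/kg over 5-10 s); saline as control. Arterial pressure recorded each second for 900 s. Change in mean arterial pressure taken from basal level; n=3-5 rats.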

Rattus norvegicus [4] = experiment: Analgesic activity in Sprague-Dawley rat assessed as increase in tail withdrawal latency at 30 ug/kg, it measured every 10 mins up to 60 mins by tail flick test; assay type: functional, organism-based
Procedure, shortened: (§2)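 Adult male Sprague-Dawley rats (225-300 g), acclimatized 5 min/day for 3 days. Baseline tail-flick latency taken before injection. Dosing under light isoflurane anesthesia, intrathecal at L5-L6, compound in 0.9% saline; saline alone as control. Latency to heat (light beam) read every 10 min up to 60 min. %MPE taken at 10 min post-injection.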

Rattus norvegicus [5] = experiment: Induction of hypothermia in Sprague-Dawley rat assessed as reduction in body temperature at 30 ug/kg, it after 60 mins; assay type: functional, organism-based
Procedure, shortened: (§3)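 Rectal thermistor temperature in adult Sprague-Dawley rats acclimatized 5 min/day for 3 days. Baseline taken, then readings every 10 min to 60 min after intrathecal dosing in 0.9% saline, at 0.3, 1, 3, 10 and 30 µg/kg for the dose-response series. Single-dose comparisons at 30 µg/kg read only at 60 min. Change from baseline per animal; AUC per dose used for ED50.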

Rattus norvegicus [6] = experiment: Analgesic activity in formalin-induced Sprague-Dawley rat pain model assessed as inhibition of nociceptive response in right hind paw at 30 ug/kg, it measured for 21 to 60 mins; assay type: functional, organism-based
Procedure, shortened: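 Male Sprague-Dawley rats dosed intrathecally at 30 µg/kg in 0.9% saline; 5 min later, 50 µl of 2% formaldehyde given into the right hind paw plantar surface. Weighted pain score (0-3) recorded per 3-min block over 60 min. Acute phase 0-9 min, inflammatory phase 21-60 min.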

[7] = Half life in rat plasma by UPLC-MS analysis; assay type: ADME, cell-free
Procedure, shortened: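 Quenched with acetonitrile/ethanol (1:1) plus 0.5% nicotinamide, centrifuged and filtered. Parent peptide measured by UPLC-MS; half-life from a one-phase decay fit.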

[8] = biological target: T1, Neurotensin receptor type 1; experiment: Agonist activity at GFP10/beta-arrestin1-Rluc2 fused human NTS1 expressed in CHO-K1 cell membranes assessed as beta-arrestin1 recruitment after 20 mins by BRET assay; assay type: functional, cell-based
[9] = biological target: T1, Neurotensin receptor type 1; experiment: Displacement of [125I]Tyr3-neurotensin from human NTS1 receptor expressed in CHOK1 cell membranes after 60 mins by gamma counting analysis
Rattus norvegicus [10] = experiment: Hypotensive activity in Sprague-Dawley rat assessed as reduction in arterial blood pressure in first phase at 0.01 mg/kg, iv measured every second up to 900 secs; assay type: functional; procedure, shortened: as §1
Rattus norvegicus [11] = experiment: Analgesic activity in Sprague-Dawley rat assessed as increase in tail withdrawal latency at 30 ug/kg, it measured at 10 mins post injection by tail flick test relative to control; assay type: functional; procedure, shortened: as §2
[12] = biological target: T1, Neurotensin receptor type 1; experiment: Displacement of [3H]-neurotensin from NTS1 receptor (unknown origin) after 20 mins by liquid scintillation counting analysis
[13] = biological target: T1, Neurotensin receptor type 1; experiment: Agonist activity at GFP10/beta-arrestin2-Rluc2 fused human NTS1 expressed in CHO-K1 cell membranes assessed as beta-arrestin2 recruitment after 20 mins by BRET assay; assay type: functional, cell-based
[14] = biological target: T1, Neurotensin receptor type 1; experiment: Agonist activity at Galphaq-Rluc2/Gbeta1/GFP10-Ggamma1 fused human NTS1 expressed in CHO-K1 cell membranes assessed as Galphaq activation after 5 mins by BRET assay; assay type: functional, cell-based
[15] = biological target: T1, Neurotensin receptor type 1; experiment: Agonist activity at Galpha13-Rluc2/Gbeta1/GFP10-Ggamma1 fused human NTS1 expressed in CHO-K1 cell membranes assessed as Galpha13 activation after 5 mins by BRET assay; assay type: functional, cell-based
Rattus norvegicus [16] = experiment: Induction of hypothermia in it dosed Sprague-Dawley rat assessed as reduction in body temperature measured every 10 mins up to 60 mins; assay type: functional; procedure, shortened: as §3
Rattus norvegicus [17] = experiment: Analgesic activity in it dosed Sprague-Dawley rat assessed as increase in tail withdrawal latency measured every 10 mins up to 60 mins by tail flick test; assay type: functional; procedure, shortened: as §2
Rattus norvegicus [18] = experiment: Analgesic activity in Sprague-Dawley rat assessed as increase in tail withdrawal latency at 1 ug/kg, it measured every 10 mins up to 60 mins by tail flick test; assay type: functional, organism-based; procedure, shortened: as §2
Rattus norvegicus [19] = experiment: Analgesic activity in Sprague-Dawley rat assessed as increase in tail withdrawal latency at 10 ug/kg, it measured every 10 mins up to 60 mins by tail flick test; assay type: functional, organism-based; procedure, shortened: as §2
Rattus norvegicus [20] = experiment: Induction of hypothermia in Sprague-Dawley rat assessed as reduction in body temperature at 0.3 to 30 ug/kg, it after 60 mins; assay type: functional, organism-based; procedure, shortened: as §3

T1 sequence (P30989 whole entry): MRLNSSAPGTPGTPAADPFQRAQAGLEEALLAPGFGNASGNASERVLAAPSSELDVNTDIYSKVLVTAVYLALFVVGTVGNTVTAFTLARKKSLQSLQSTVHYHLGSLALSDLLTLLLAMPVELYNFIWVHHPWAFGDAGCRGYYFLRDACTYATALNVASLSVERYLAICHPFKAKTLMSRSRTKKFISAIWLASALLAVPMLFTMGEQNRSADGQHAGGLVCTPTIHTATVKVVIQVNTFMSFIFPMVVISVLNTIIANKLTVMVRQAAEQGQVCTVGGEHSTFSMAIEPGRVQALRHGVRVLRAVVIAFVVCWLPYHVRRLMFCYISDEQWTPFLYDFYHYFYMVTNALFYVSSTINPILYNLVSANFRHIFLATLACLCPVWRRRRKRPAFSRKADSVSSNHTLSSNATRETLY

CC[C@H](C)[C@H](NC(=O)[C@@H]1Cc2ccc(cc2)OCCCCCC(=O)N[C@@H](CCCNC(=N)N)C(=O)N2CCC[C@H]2C(=O)N1)C(=O)N[C@@H](CC(C)C)C(=O)O
pKi [1]: 6.35

CC[C@H](C)[C@H](NC(=O)[C@H]1Cc2ccc(O)c(c2)CC=CCCCCCC[C@](C)(N)C(=O)N[C@@H](CCCCN)C(=O)N2CCC[C@H]2C(=O)N1)C(=O)N[C@@H](CC(C)C)C(=O)O
Activity (Rattus norvegicus [2]): Active | Activity (Rattus norvegicus [3]): inactive | Activity (Rattus norvegicus [4]): Active | deltaT (Rattus norvegicus [5]): 2 °C | Activity (Rattus norvegicus [6]): Active

CC[C@H](C)[C@H](NC(=O)[C@@H]1Cc2ccc(O)c(c2)CC=CCNCCCCCC(=O)N[C@@H](CCCCN)C(=O)N2CCC[C@H]2C(=O)N1)C(=O)N[C@@H](CC(C)C)C(=O)O
half-life [7]: 24 h | pEC50 [8]: 7.02 | pKi [9]: 6.18

CCOC(=O)[C@H](CC(C)C)NC(=O)[C@@H](NC(=O)[C@H](Cc1c[nH]c2ccccc12)NC(=O)[C@@H]1CCCN1C(=O)[C@H](CCCCN)NC(=O)[C@@H](N)CCCCN)C(C)(C)C [listing 1 of 2 here]
Activity (Rattus norvegicus [10]): 25 mmHg | MPE (Rattus norvegicus [11]): 75%

CC(C)C[C@H](NC(=O)[C@@H]1CCC(=O)N[C@@H](CCCNC(=N)N)C(=O)N[C@@H](CCCCN)C(=O)N2CCC[C@H]2C(=O)N[C@@H](Cc2c[nH]c3ccccc23)C(=O)N1)C(=O)O (RKPWEL-OH; lactam N-5)
pKi [12]: 6.72

C=CCNCCCC[C@H](N)C(=O)N[C@@H](CCCCN)C(=O)N1CCC[C@H]1C(=O)N[C@@H](Cc1ccc(O)c(CC=C)c1)C(=O)N[C@H](C(=O)N[C@@H](CC(C)C)C(=O)O)[C@@H](C)CC
half-life [7]: 0.0833 h | pEC50 [13]: 8.05 | pEC50 [14]: 8.15 | pEC50 [8]: 7.82

CCOC(=O)[C@H](CC(C)C)NC(=O)[C@@H](NC(=O)[C@H](Cc1c[nH]c2ccccc12)NC(=O)[C@H]1CCCN1C(=O)[C@H](CCCCN)NC(=O)[C@@H](N)CCCCN)C(C)(C)C
Activity (Rattus norvegicus [2]): Active | Activity (Rattus norvegicus [3]): Active | deltaT (Rattus norvegicus [5]): 2 °C | Activity (Rattus norvegicus [6]): Active

CCOC(=O)[C@H](CC(C)C)NC(=O)[C@@H](NC(=O)[C@H](Cc1c[nH]c2ccccc12)NC(=O)[C@@H]1CCCN1C(=O)[C@H](CCCCN)NC(=O)[C@@H](N)CCCCN)C(C)(C)C [listing 2 of 2 here]
pKi [9]: 6.80

CC[C@H](C)[C@H](NC(=O)[C@@H]1Cc2ccc(O)c(c2)CC=CCCNCCCC[C@H](N)C(=O)N[C@@H](CCCCN)C(=O)N2CCC[C@H]2C(=O)N1)C(=O)N[C@@H](CC(C)C)C(=O)O
half-life [7]: 0.25 h

CC[C@H](C)[C@H](NC(=O)[C@@H]1Cc2ccc(O)c(c2)CC=CCNCC[C@H](N)C(=O)N[C@@H](CCCCN)C(=O)N2CCC[C@H]2C(=O)N1)C(=O)N[C@@H](CC(C)C)C(=O)O
half-life [7]: 2.5 h

C=CCCCCCCC(=O)N[C@@H](CCCCN)C(=O)N1CCC[C@H]1C(=O)N[C@@H](Cc1ccc(O)c(CC=C)c1)C(=O)N[C@H](C(=O)N[C@@H](CC(C)C)C(=O)O)[C@@H](C)CC (X7-KP[X6]IL-OH)
pKi [9]: < 5.00

CC[C@H](C)[C@H](NC(=O)[C@@H]1Cc2ccc(O)c(c2)CC=CCCCCCC[C@](C)(N)C(=O)N[C@@H](CCCCN)C(=O)N2CCC[C@H]2C(=O)N1)C(=O)N[C@@H](CC(C)C)C(=O)O [listing 1 of 2 here]
half-life [7]: 24 h | pEC50 [13]: 7.55

CC[C@H](C)[C@H](NC(=O)[C@@H]1Cc2ccc(O)c(c2)CC=CCNCCC[C@H](N)C(=O)N[C@@H](CCCCN)C(=O)N2CCC[C@H]2C(=O)N1)C(=O)N[C@@H](CC(C)C)C(=O)O [listing 1 of 2 here]
half-life [7]: 0.5 to 0.65 h | pEC50 [14]: 8.52 | pEC50 [8]: 8.40 | pEC50 [15]: 7.96

CC[C@H](C)[C@H](NC(=O)[C@@H]1Cc2ccc(O)c(c2)CC=CCCCCCC[C@](C)(N)C(=O)N[C@@H](CCCCN)C(=O)N2CCC[C@H]2C(=O)N1)C(=O)N[C@@H](CC(C)C)C(=O)O [listing 2 of 2 here]
Activity (Rattus norvegicus [10]): 25 mmHg | MPE (Rattus norvegicus [11]): 70%

CC[C@H](C)[C@H](NC(=O)[C@@H]1Cc2ccc(O)c(c2)CC=CCN(S(=O)(=O)c2ccccc2[N+](=O)[O-])CCCC[C@H](N)C(=O)N[C@@H](CCCCN)C(=O)N2CCC[C@H]2C(=O)N1)C(=O)N[C@@H](CC(C)C)C(=O)O
half-life [7]: 1.4 h

CC[C@H](C)[C@H](NC(=O)[C@@H]1Cc2ccc(O)c(c2)CC=CCNCCC[C@H](N)C(=O)N[C@@H](CCCCN)C(=O)N2CCC[C@H]2C(=O)N1)C(=O)N[C@@H](CC(C)C)C(=O)O [listing 2 of 2 here]
ED50 (Rattus norvegicus [16]): 1.96 µg/kg | Activity (Rattus norvegicus [10]): 25 mmHg | ED50 (Rattus norvegicus [17]): 4.63 µg/kg | MPE (Rattus norvegicus [11]): 50%

CC[C@H](C)[C@H](NC(=O)[C@@H]1Cc2ccc(O)c(c2)CC=CCCCNCCCC[C@H](N)C(=O)N[C@@H](CCCCN)C(=O)N2CCC[C@H]2C(=O)N1)C(=O)N[C@@H](CC(C)C)C(=O)O
half-life [7]: 0.3 h

CC(C)C[C@H](NC(=O)[C@@H]1CCC(=O)NCC(=O)N(C)[C@@H](CCCNC(=N)N)C(=O)N[C@@H](CCCCN)C(=O)N2CCC[C@H]2C(=O)N[C@@H](Cc2c[nH]c3ccccc23)C(=O)N1)C(=O)O (G[NMeR]KPWEL-OH; lactam N-6)
pKi [12]: 5.46

CC[C@H](C)[C@H](NC(=O)[C@@H]1Cc2ccc(O)c(c2)CC=CCNCCCC[C@@H](N)C(=O)N[C@@H](CCCCN)C(=O)N2CCC[C@H]2C(=O)N1)C(=O)N[C@@H](CC(C)C)C(=O)O
half-life [7]: 24 h

CC[C@H](C)[C@H](NC(=O)[C@@H]1Cc2ccc(O)c(c2)CC=CCCCCCCC(=O)N[C@@H](CCCCN)C(=O)N2CCC[C@H]2C(=O)N1)C(=O)N[C@@H](CC(C)C)C(=O)O
pEC50 ([8]; cho-k1): 5.82 | pKi [9]: 5.25 | pEC50 ([15]; cho-k1): 6.36

CC[C@H](C)[C@H](NC(=O)[C@H]1Cc2ccc(O)c(c2)CC=CCNCCC[C@@H](N)C(=O)N[C@@H](CCCCN)C(=O)N2CCC[C@H]2C(=O)N1)C(=O)N[C@@H](CC(C)C)C(=O)O
Activity (Rattus norvegicus [2]): Active | Activity (Rattus norvegicus [3]): inactive | Activity (Rattus norvegicus [16]): Dose-dependent effect | Activity (Rattus norvegicus [17]): Dose-dependent effect | Activity (Rattus norvegicus [4]): Active | Activity (Rattus norvegicus [18]): inactive | Activity (Rattus norvegicus [6]): Active | Activity (Rattus norvegicus [19]): Active | deltaT (Rattus norvegicus [20]): 2 °C
